# Reference: article PMC8546901 (Chembiochem : a European journal of chemical biology, 2021)
# Numbering of substitutions follows the chain as printed.
# Tests used:
# RGS17-RH [1] = target: T1, RGS17-RH (Homo sapiens, UniProt Q9UGC6); test: 1H-15N HSQC NMR fragment titration, chemical shift perturbation KD; assay type: binding; settings: calculated from KD and number of heavy atoms
# T1 sequence (Q9UGC6 72-206): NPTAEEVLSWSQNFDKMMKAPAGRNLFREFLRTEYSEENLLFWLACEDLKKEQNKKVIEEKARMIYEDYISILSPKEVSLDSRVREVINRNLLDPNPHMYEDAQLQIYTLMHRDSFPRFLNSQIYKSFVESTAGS
# Summary of the method: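 100 μM ¹⁵N-RGS17-RH was titrated with fragment from 100 μM up to its solubility limit (generally 2–10 mM) in phosphate buffer, pH 7.6, and ¹H-¹⁵N HSQC spectra were recorded. CSP was taken as the distance between control and treated peak centres. Per-residue KD came from a quadratic binding fit and was averaged over residues. LE = (−2.3039·R·T/HA)·log(KD).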
# RGS4-RH = target: T2, RGS4-RH (Homo sapiens, UniProt P49798); test: 1H-15N HSQC NMR binding to RGS4-RH; settings: 1H-15N HSQC with RGS4-RH
# T2 sequence (P49798 51-179): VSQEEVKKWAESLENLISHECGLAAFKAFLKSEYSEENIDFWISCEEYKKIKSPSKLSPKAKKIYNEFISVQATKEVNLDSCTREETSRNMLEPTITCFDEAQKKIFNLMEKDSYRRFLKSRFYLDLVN
# Summary of the method: (§1)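 ¹⁵N-labelled RH domains (wild-type RGS4, or RGS17 with the C117S point mutation) were expressed in E. coli BL21-CodonPlus(DE3)-RIPL in M9 medium with 1 g/L ¹⁵NH₄Cl. The His₆ tag was removed with TEV protease, and protein was purified by Ni-IMAC and size exclusion. ¹H-¹⁵N HSQC spectra were recorded with fragment at 1 mM in 1% DMSO and overlaid on 1% DMSO control spectra.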
# RGS17-RH C117S = target: T3, RGS17-RH C117S (Homo sapiens, UniProt Q9UGC6, C117S); test: 1H-15N HSQC NMR binding to RGS17-RH C117S mutant; settings: 1H-15N HSQC with RGS17-RH C117S mutant
# T3 sequence (Q9UGC6 72-206 C117S): T1 sequence (Q9UGC6 72-206) with C46S
# Summary of the method: as §1
# [2] = target: T4, RGS17-RH GAP activity towards Gαi1 (R178M, A326S) (Homo sapiens, UniProt Q9UGC6); test: Malachite green GAP activity assay; assay type: biochemical; settings: 1 mM fragment, 4.5 μM RGS17-RH
# T4 sequence (Q9UGC6 72-206): T1 sequence (Q9UGC6 72-206)
# Summary of the method: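 Free phosphate from GTP hydrolysis was detected colorimetrically with malachite green. Final concentrations were 300 μM GTP, 4.5 μM tag-free RGS17-RH and 1 mM fragment. Mean of n=3 independent experiments ± SEM.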
# RGS17-RH [3] = target: T1, RGS17-RH; test: Differential scanning fluorimetry; assay type: binding; settings: 1 mM fragment, 10 μM RGS17-RH
# Summary of the method: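 10 μM RGS17-RH was incubated 30 min at ambient temperature with 1 mM fragment or DMSO control. 2X Sypro Orange was then added, and fluorescence was recorded from 20 to 80 °C. Tm was calculated from the melt curves. Mean of n=3 ± S.E.M.; one-way ANOVA with multiple comparisons.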
# RGS17-RH [4] = target: T1, RGS17-RH; test: DACM cysteine labeling of RGS17-RH after pre-incubation; assay type: biochemical; settings: 10-fold molar excess compound (20 μM) over 2 μM RGS17-RH, 30 min pre-incubation
# Summary of the method: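 RGS17-RH, or buffer alone, was pre-incubated 30 min at ambient temperature with compound (final 2 μM protein, 20 μM compound; NEM as comparator). The buffer was 20 mM K₂HPO₄, 100 mM NaCl, 2 mM NaN₃, pH 7.6. DACM was then added, and fluorescence (ex 385/em 440 nm) was read for 1,000 s. Slopes were normalised to no-protein (0%) and protein without compound (100%). Mean of n=3 ± S.D.; one-way ANOVA.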
Compound,L.E. (ligand efficiency) (RGS17-RH [1]),RGS4 Binding (RGS4-RH),RGS C117S Binding (RGS17-RH C117S),effect on melting temperature of RGS17-RH (in words) (RGS17-RH [3]),other results
OCCCCCOc1ccc(Cl)cc1 [Fragment 7],0.25,Yes,Yes,–,–
CSc1cc(-c2ccc(F)cc2)[nH]n1 [Fragment 5],0.23,–,–,–,RGS4 Binding (RGS4-RH; listed as 5): No; RGS4 Binding (RGS4-RH; listed as fragment 5): did not bind; RGS C117S Binding (RGS17-RH C117S; listed as 5): No; RGS C117S Binding (RGS17-RH C117S; listed as fragment 5): did not bind
Oc1ccc(Sc2ccc(O)cc2)cc1 [Fragment 4],0.31,Yes,Yes,melting temperature could not be accurately determined,inhibition of RGS17-RH GAP activity ([2]; 300 μM GTP): ~20%
"CCN1C(=O)C=CC1=O [N-ethyl maleimide (NEM), N-ethyl maleimide, reference compound]",–,–,–,–,DACM labeling of RGS17-RH after pre-incubation (RGS17-RH [4]): decreased DACM labeling
OCCCCn1cnc2cc(Cl)c(Cl)cc21 [Fragment 6],0.25,Yes,Yes,not statistically significant,inhibition of RGS17-RH GAP activity (in words) ([2]; one-way ANOVA): lack of appreciable RGS17-RH GAP inhibition
